According to ChEMBL document CHEMBL1287774, “Discovery of new azaindole-based PI3Kα inhibitors: apoptotic and antiangiogenic effect on cancer cells” (Bioorg Med Chem Lett, 2010):

Assays:
[1] = target: Phosphatidylinositol 4,5-bisphosphate 3-kinase catalytic subunit alpha isoform (Homo sapiens, UniProt P42336); assay: Inhibition of PI3Kalpha
T47D [2] = assay: Antiproliferative activity against human T47D cells by MTT assay; type: functional, cell-based
Method in brief: (§1)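 Human breast cancer cultures (T47D, SK-BR3, MCF-7) exposed to compound. Cell viability is read by MTT and expressed as growth IC50.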

MCF7 = assay: Antiproliferative activity against human MCF7 cells assessed as by MTT assay; type: functional, cell-based; method in brief: as §1
SK-BR-3 = assay: Antiproliferative activity against human SKBR3 cells by MTT assay; type: functional, cell-based; method in brief: as §1
HUVEC [3] = assay: Antiangiogenic activity against HUVEC assessed as inhibition of wound-induced migration of cells to non-wounded region; type: functional, cell-based; conditions: Homo sapiens
Method in brief: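 HUVEC wound-induced migration assay. Migration is quantified by counting the cells that moved beyond the reference line into the non-wounded region.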

T47D [4] = assay: Induction of apoptosis in human T47D cells assessed as increase in non-viable cells at 1 uM after 24 hrs using annexin-V FITC and PI staining by flow cytometric analysis relative to control; type: functional
Method in brief: (§2)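 T47D cells treated with various compound concentrations for 24 h, then stained with Annexin V-FITC and PI and analysed by flow cytometry. Early-apoptotic cells are Annexin V-positive/PI-negative. Changes are expressed relative to untreated control.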

T47D [5] = assay: Induction of apoptosis in human T47D cells assessed as decrease in viable cells at 10 uM after 24 hrs using annexin-V FITC and PI staining by flow cytometric analysis relative to control; type: functional; method in brief: as §2
T47D [6] = assay: Induction of apoptosis in human T47D cells assessed as increase in late apoptotic cells at 10 uM after 24 hrs using annexin-V FITC and PI staining by flow cytometric analysis relative to control; type: functional; method in brief: as §2
T47D [7] = assay: Induction of apoptosis in human T47D cells assessed as increase in early apoptotic cells at 50 uM after 24 hrs using annexin-V FITC and PI staining by flow cytometric analysis relative to control; type: functional; method in brief: as §2
T47D [8] = assay: Induction of apoptosis in human T47D cells assessed as increase in late apoptotic cells at 1 uM after 24 hrs using annexin-V FITC and PI staining by flow cytometric analysis relative to control; type: functional; method in brief: as §2
T47D [9] = assay: Induction of apoptosis in human T47D cells assessed as increase in late apoptotic cells at 50 uM after 24 hrs using annexin-V FITC and PI staining by flow cytometric analysis relative to control; type: functional; method in brief: as §2
T47D [10] = assay: Induction of apoptosis in human T47D cells assessed as decrease in viable cells at 1 uM after 24 hrs using annexin-V FITC and PI staining by flow cytometric analysis relative to control; type: functional; method in brief: as §2
T47D [11] = assay: Induction of apoptosis in human T47D cells assessed as increase in non-viable cells at 50 uM after 24 hrs using annexin-V FITC and PI staining by flow cytometric analysis relative to control; type: functional; method in brief: as §2
T47D [12] = assay: Induction of apoptosis in human T47D cells assessed as increase in early apoptotic cells at 1 uM after 24 hrs using annexin-V FITC and PI staining by flow cytometric analysis relative to control; type: functional; method in brief: as §2
HUVEC [13] = assay: Antiangiogenic activity against HUVEC assessed as inhibition of tubular network formation on matrigels beds; type: functional, cell-based; conditions: Homo sapiens
Method in brief: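 HUVECs plated onto Matrigel beds and treated with DMSO vehicle or compound at 0.1, 1 and 10 µM. Read-out is formation of a capillary-like tubular network, assessed from representative images.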

T47D [14] = assay: Induction of apoptosis in human T47D cells assessed as decrease in viable cells at 50 uM after 24 hrs using annexin-V FITC and PI staining by flow cytometric analysis relative to control; type: functional; method in brief: as §2
T47D [15] = assay: Induction of apoptosis in human T47D cells assessed as increase in non-viable cells at 10 uM after 24 hrs using annexin-V FITC and PI staining by flow cytometric analysis relative to control; type: functional; method in brief: as §2
T47D [16] = assay: Induction of apoptosis in human T47D cells assessed as increase in early apoptotic cells at 10 uM after 24 hrs using annexin-V FITC and PI staining by flow cytometric analysis relative to control; type: functional; method in brief: as §2

Phosphatidylinositol 4,5-bisphosphate 3-kinase catalytic subunit alpha isoform, sequence (P42336 whole entry, canonical isoform): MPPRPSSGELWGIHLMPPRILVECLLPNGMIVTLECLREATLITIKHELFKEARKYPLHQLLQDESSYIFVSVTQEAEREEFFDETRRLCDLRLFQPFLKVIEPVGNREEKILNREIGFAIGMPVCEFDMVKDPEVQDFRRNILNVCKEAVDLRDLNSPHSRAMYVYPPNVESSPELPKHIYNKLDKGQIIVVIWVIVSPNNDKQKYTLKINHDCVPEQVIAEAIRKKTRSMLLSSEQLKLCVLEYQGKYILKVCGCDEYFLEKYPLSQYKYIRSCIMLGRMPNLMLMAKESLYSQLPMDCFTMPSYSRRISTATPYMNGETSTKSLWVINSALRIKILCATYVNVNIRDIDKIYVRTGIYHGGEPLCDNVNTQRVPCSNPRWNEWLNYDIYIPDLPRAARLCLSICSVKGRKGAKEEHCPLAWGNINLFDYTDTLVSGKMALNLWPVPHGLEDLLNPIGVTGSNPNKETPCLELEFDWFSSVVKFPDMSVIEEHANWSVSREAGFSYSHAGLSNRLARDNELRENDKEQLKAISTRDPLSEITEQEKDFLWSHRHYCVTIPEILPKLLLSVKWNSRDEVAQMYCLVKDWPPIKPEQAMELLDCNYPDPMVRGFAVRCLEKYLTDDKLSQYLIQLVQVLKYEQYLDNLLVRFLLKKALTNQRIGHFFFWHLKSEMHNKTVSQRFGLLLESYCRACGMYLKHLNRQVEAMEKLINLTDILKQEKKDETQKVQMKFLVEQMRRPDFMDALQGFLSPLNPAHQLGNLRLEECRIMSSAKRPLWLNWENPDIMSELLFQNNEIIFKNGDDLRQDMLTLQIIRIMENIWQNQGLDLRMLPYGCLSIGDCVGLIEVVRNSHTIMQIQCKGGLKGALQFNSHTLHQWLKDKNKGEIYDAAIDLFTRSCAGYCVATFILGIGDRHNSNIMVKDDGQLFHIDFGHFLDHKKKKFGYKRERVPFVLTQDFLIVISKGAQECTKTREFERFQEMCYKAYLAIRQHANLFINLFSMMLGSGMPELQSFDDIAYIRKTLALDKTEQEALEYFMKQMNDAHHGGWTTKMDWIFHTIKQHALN

For `N#Cc1cccc(-c2c[nH]c3ncc(-c4cnc(N)c(NS(=O)(=O)N5CCOCC5)c4)cc23)c1`, the IC50 [1] was 130 nM.
`CC(=O)c1c[nH]c2ncc(-c3cncc(NS(=O)(=O)c4ccccc4)c3)cc12` showed an IC50 [1] of 620 nM.
In the case of `N#Cc1cccc(-c2c[nH]c3ncc(-c4cncc(NS(=O)(=O)c5ccc(F)cc5F)c4)cc23)c1`, the IC50 [1] is reported as 27 nM.
Work on `O=S(=O)(Nc1cncc(-c2cnc3[nH]ccc3c2)c1)c1ccccc1` yielded an IC50 [1] of 5200 nM.
`O=S(=O)(Nc1cncc(-c2cnc3[nH]cc(-c4cccnc4)c3c2)c1)c1ccccc1` showed an IC50 (T47D [2]) of 3.6 µM, an IC50 (MCF7) of 6.8 µM and an IC50 [1] of 12 nM. The IC50 (SK-BR-3) was 12 µM.
In the case of `COc1ccc(-c2c[nH]c3ncc(-c4cnc(N)c(NS(=O)(=O)c5ccc(F)cc5F)c4)cc23)cc1OC`, the IC50 [1] is reported as 3 nM.
`CS(=O)(=O)Nc1cccc(-c2c[nH]c3ncc(-c4cncc(NS(=O)(=O)c5ccccc5)c4)cc23)c1` showed an IC50 [1] of 950 nM.
`COc1ccc(-c2c[nH]c3ncc(-c4cnc(N)c(NS(=O)(=O)N5CCOCC5)c4)cc23)cc1OC` was tested, and the Activity (HUVEC [3]) was “Dose-dependent effect”, the Activity (T47D [4]) was 0.96% and the Activity (T47D [5]) was 90.61%. The Activity (T47D [6]) was 4.98%, the Activity (T47D [7]) was 28.24% and the IC50 (T47D [2]) was 0.7 µM. It also gave an Activity (T47D [8]) of 3.04%, an Activity (T47D [9]) of 47.5% and an Activity (T47D [10]) of 94.44%. For the same compound, the Activity (T47D [11]) was 7.32%, the Activity (T47D [12]) was 1.56% and the Activity (HUVEC [13]) was “Dose-dependent effect”. For the same compound, the Activity (T47D [14]) was 19.64%, the IC50 (SK-BR-3) was 3.7 µM and the Activity (T47D [15]) was 2.86%. It also gave an Activity (T47D [16]) of 1.52%.
`N#Cc1cccc(-c2c[nH]c3ncc(-c4cncc(NS(=O)(=O)c5ccccc5)c4)cc23)c1` showed an IC50 [1] of 31 nM.
In the case of `COc1ccc(-c2c[nH]c3ncc(-c4cncc(N)c4)cc23)cc1OC`, the IC50 [1] is reported as 460 nM.
`COc1ccc(-c2c[nH]c3ncc(-c4cncc(NS(=O)(=O)c5ccccc5)c4)cc23)cc1OC` gave an IC50 (T47D [2]) of 8.5 µM, an IC50 [1] of 12 nM and an IC50 (SK-BR-3) of 22 µM.
With `CC(=O)c1c[nH]c2ncc(-c3cnc(N)c(NS(=O)(=O)N4CCOCC4)c3)cc12` the IC50 [1] was 730 nM.
Compound `COc1ccc(-c2c[nH]c3ncc(-c4cccc(NS(=O)(=O)c5ccccc5)c4)cc23)cc1OC` has an IC50 [1] of 1600 nM.
